Data set [1] has as its target T1, ATP-dependent translocase ABCB1 (Homo sapiens, UniProt P08183). The experiment in a line: Ratio of human MDR1 modulation transfected in mouse L5178Y cells at 40 ug/ml to human MDR1 modulation transfected in mouse L5178Y cells at 4 ug/ml. Type of data set: cell-based.
Data set [2] deals with T1, ATP-dependent translocase ABCB1. Put plainly: Inhibition of human MDR1 transfected in mouse L5178Y cells assessed as fluorescence activity ratio at 40 ug/ml after 10 mins by rhodamine 123 dye based fluorescence analysis. It counts as cell-based.
The target is the same in data set [3]. Put plainly: Potency index, ratio of compound activity to verapamil hydrochloride activity for human MDR1 modulation transfected in mouse L5178Y cells at 4 ug/ml. It counts as cell-based.
The nature of data set [4]: Cytotoxicity against human HSC2 cells after 48 hrs by MTT assay. It counts as functional. Particulars: HSC-2, 48 h, pooled result: one value given for 3 cell lines, strains, targets or settings. The gist of the method: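 Compounds were incubated with cells at 37 °C for 48 hr. HSC-2 and HSC-4 squamous carcinoma cells were grown in supplemented DMEM, and viability was read by MTT. HL-60 promyelocytic leukemia cells were grown in supplemented RPMI1640, and viability was read by trypan blue exclusion. CC50 is the concentration killing 50% of cells, reported as an average.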
For orientation: Formazan colour is commonly taken as a measure of viable cells.

The target in data set [5] is T1, ATP-dependent translocase ABCB1. Put plainly: Inhibition of human MDR1 transfected in mouse L5178Y cells assessed as fluorescence activity ratio at 4 ug/ml after 10 mins by rhodamine 123 dye based fluorescence analysis. Type of data set: cell-based.

Each structure is given as a SMILES string.

T1 sequence (P08183 whole entry): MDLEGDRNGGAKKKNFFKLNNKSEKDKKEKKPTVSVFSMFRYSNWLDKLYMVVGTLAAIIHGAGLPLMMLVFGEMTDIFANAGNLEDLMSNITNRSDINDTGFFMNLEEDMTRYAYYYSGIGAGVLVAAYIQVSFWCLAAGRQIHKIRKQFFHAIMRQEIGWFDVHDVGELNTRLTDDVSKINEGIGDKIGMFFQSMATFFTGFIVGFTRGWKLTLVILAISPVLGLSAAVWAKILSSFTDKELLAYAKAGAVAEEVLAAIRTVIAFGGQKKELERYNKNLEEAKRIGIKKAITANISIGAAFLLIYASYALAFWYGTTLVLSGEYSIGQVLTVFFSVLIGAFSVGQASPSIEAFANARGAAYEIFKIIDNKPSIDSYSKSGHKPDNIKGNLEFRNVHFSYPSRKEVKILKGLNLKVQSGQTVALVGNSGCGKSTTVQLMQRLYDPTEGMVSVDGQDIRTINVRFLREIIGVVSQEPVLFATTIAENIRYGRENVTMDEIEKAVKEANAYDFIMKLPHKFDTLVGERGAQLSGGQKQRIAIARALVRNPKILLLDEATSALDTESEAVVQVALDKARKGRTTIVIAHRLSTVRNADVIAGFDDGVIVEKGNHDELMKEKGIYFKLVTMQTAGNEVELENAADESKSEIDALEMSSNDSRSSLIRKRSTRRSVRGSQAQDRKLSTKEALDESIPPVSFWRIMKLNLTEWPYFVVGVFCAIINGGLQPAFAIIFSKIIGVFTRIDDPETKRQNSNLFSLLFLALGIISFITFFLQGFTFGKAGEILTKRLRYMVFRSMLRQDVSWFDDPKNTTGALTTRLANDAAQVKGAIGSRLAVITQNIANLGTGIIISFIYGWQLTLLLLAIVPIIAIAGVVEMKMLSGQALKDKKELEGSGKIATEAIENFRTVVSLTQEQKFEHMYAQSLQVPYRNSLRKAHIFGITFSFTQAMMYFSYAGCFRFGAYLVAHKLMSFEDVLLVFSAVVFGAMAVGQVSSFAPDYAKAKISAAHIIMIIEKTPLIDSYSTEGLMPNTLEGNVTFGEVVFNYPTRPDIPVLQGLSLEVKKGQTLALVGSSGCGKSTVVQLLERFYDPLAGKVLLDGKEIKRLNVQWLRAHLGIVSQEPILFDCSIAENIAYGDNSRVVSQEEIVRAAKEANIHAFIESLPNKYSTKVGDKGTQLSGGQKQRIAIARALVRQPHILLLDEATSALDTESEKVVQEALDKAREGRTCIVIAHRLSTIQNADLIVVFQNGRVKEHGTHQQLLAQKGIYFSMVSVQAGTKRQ

Take `COc1ccc(/C=C2\CN(C(=O)CCSCCO)C/C(=C\c3ccc(OC)cc3)C2=O)cc1`: the Ratio in data set [1] was found to be 2.29; in data set [2], 85.1; in data set [3], 9; in data set [5], 37.1. The CC50 – broadly, the concentration that lowers cell viability or growth by half – in data set [4] was 2.67 µM.
In data set [4], `N[C@@H](Cc1ccc(N(CCCl)CCCl)cc1)C(=O)O` came in with a CC50 of 14 µM.
Turning to `O=C1/C(=C/c2ccc([N+](=O)[O-])cc2)CN(C(=O)CCSCCS(=O)(=O)O)C/C1=C\c1ccc([N+](=O)[O-])cc1`, the Ratio is given as 1.5 in data set [1], 1.71 in data set [2] and 1.14 in data set [5]. In addition, half-maximal cytotoxicity in data set [4] (CC50) was put at 4.73 µM.
On to `Cc1ccc(/C=C2\CN(C(=O)CCSCCO)C/C(=C\c3ccc(C)cc3)C2=O)cc1`, for which the Ratio in data set [1] was determined as 0.8; in data set [2] it was 44.4; in data set [5], 55.4. The molecule further displayed a CC50 in data set [4] of 1.56 µM.
On to `O=C1/C(=C/c2ccc([N+](=O)[O-])cc2)CN(C(=O)CCSCCO)C/C1=C\c1ccc([N+](=O)[O-])cc1`, for which the Ratio was 2.26 in data set [1], 20 in data set [2] and 8.86 in data set [5]. The CC50 in data set [4] turned out to be 0.39 µM.
For the molecule `COc1ccc(/C=C2\CN(C(=O)CCSCCS)C/C(=C\c3ccc(OC)cc3)C2=O)cc1`, the Ratio was found to be 6.67 in data set [1], 126 in data set [2] and 18.9 in data set [5]. For the same molecule, in data set [4], the 50% cytotoxic concentration (CC50) came out at 3.37 µM.
The like results for `COc1ccc(/C=C2\CN(C(=O)CCSCCS(=O)(=O)O)C/C(=C\c3ccc(OC)cc3)C2=O)cc1` were, in that order, 2.54, 3.23, 1.27 and 91.7 µM.
Take `O=C1/C(=C/c2ccc(Cl)cc2)CN(C(=O)CCSCCS(=O)(=O)O)C/C1=C\c1ccc(Cl)cc1`: the figures for the Ratio in data set [1], in data set [2] and in data set [5] were 1.5, 1.71 and 1.14, respectively. Moreover, in data set [4], the midpoint of cytotoxicity, the CC50, lay at 29.7 µM.
As to `O=C1/C(=C/c2ccccc2)CN(C(=O)CCSCCS(=O)(=O)O)C/C1=C\c1ccccc1`, the Ratio in data set [1] is 1.05; in data set [2], 1.2; in data set [5] it was 1.14. For the same molecule, in data set [4], it took 154 µM to reach half-maximal cytotoxicity (CC50).
Turning to `O=C1/C(=C/c2ccc(Cl)cc2)CN(C(=O)CCSCCO)C/C1=C\c1ccc(Cl)cc1`, the Ratio in data set [1] was 0.92; in data set [2], 45; in data set [5], 49.2. The molecule also gave a CC50 in data set [4] of 0.66 µM.
As to `O=C1/C(=C/c2ccccc2)CN(C(=O)CCSCCO)C/C1=C\c1ccccc1`, the Ratio in data set [1] was determined as 9; in data set [2] it was 42.4; in data set [5], 4.71. In data set [4], this molecule yielded a CC50 of 1.53 µM.
Take `Cc1ccc(/C=C2\CN(C(=O)CCSCCS(=O)(=O)O)C/C(=C\c3ccc(C)cc3)C2=O)cc1`: the Ratio came to 1.33 in data set [1], 1.6 in data set [2] and 1.2 in data set [5]. This molecule also had a 50% cytotoxic concentration (CC50) in data set [4] of 126 µM.

(Values after ChEMBL document CHEMBL3758096, “1-[3-(2-Hydroxyethylsulfanyl)propanoyl]-3,5-bis(benzylidene)-4-piperidones: A novel cluster of P-glycoprotein dependent multidrug resistance modulators” (Bioorg Med Chem Lett, 2016).)
